Screens deposited in PubChem BioAssay by several laboratories.
Hits are enriched below; roughly 0.85% of the tested compounds scored in any of these assays.
TRPML3 agonist: activates the human TRPML3 channel; activation, % at 3 µM; actives 0.29% (n = 220,000); HEK293 TRPML3-YFP, Fluo-8 calcium fluorescence; 100% = the carbachol control signal;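 active means activation above its plate's cutoff, the mean activation of the plate's test wells plus 3 SD, cut at about 12% in these data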;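 further: 0% = DMSO only wells and 100% = carbachol wells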
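Material: HEK293 cells stably carrying human TRPML3-YFP; compound dosing: single dose, 3 µM final nominal compound, 0.3% DMSO final; incubation: 1-h 37 °C dye load, 5-s basal, 120-s post-compound reads; technique: Fluo-8 intracellular calcium fluorescence, excitation 470-495 nm, emission 515-575 nm; read-out basis: percent activation from peak-to-basal fluorescence ratio, scaled between DMSO and carbachol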
OXTR agonist: human OXTR agonism; P30559; CHO-OTR cells, Fluo-8 calcium fluorescence; normalized: DMSO 0%, oxytocin 100%; activation, % at 3 µM; actives 0.32% (n = 320,000);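 active means activation above the mean of all tested compounds plus 3 SD, cutoff set per screening run, cut at about 20% in these data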;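 further: peak over basal fluorescence ratio from a 100 s FLIPR kinetic read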
Target sequence (P30559 whole entry, looked up): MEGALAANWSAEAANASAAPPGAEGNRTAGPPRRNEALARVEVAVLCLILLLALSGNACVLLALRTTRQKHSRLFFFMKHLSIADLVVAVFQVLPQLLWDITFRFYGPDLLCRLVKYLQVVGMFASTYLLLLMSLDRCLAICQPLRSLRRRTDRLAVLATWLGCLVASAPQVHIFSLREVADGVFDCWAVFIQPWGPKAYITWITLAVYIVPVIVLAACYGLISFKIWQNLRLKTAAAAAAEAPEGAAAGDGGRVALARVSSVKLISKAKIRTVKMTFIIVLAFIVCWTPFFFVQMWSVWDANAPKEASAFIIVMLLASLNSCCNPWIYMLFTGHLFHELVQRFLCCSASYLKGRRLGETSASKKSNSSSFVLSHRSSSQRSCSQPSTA
zfTRPN1 agonist: activates the zebrafish TRPN1 channel; HEK293 zebrafish TRPN1-YFP, Fluo-8 calcium fluorescence; 100% = response to 87 µM carbachol; activation, % at 3 µM; actives 0.18% (n = 220,000); AID 1424;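 active means activation above its plate's cutoff, the mean activation of test wells on that plate plus 3 SD, cut at about 19% in these data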;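 further: 0% = DMSO alone and 100% = 87 µM carbachol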
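System: zebrafish TRPN1-YFP in HEK293 cells / Dosing: 3 µM single point / Timing: dye loading 1 h at 37 °C, then 30 min room temperature / Signal: Fluo-8 calcium fluorescence, excitation 470-495 nm, emission 515-575 nm / Read-out basis: percent activation from peak over basal fluorescence ratio, control-normalized / Control set: high carbachol 87 µM, low DMSO alone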
CRFBP-R2 agonist: agonists of human CRF-binding protein/CRF-R2 receptor complex. HEK293 CRF-R2/CRF-BP, calcium dye fluorescence (FLIPR); percent of saturating CRF peptide response. activation, % at 13.2 µM. actives 0.46% (n = 350,000). AID 588473;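 active means activation of at least 50%, plus an integration ratio under a set limit after plate pattern correction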;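 further: plate controls were neutral control wells without compound for no effect and CRF at EC100 for full effect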
V1R ag counter: V1a receptor agonism, counter-screen for OXTR agonists. activation, % at 3 µM. CHO-V1R cells, Fluo-8 calcium fluorescence, agonist mode; 0% DMSO, 100% 3 nM vasopressin. AID 2797. actives 0.25% (n = 320,000);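 active means activation above the mean activation of all tested compounds plus 3 SD, per screening run, cut at about 20% in these data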;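 further: signal is peak over basal fluorescence ratio across a 100 second FLIPR read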
Target sequence (P37288 whole entry, looked up): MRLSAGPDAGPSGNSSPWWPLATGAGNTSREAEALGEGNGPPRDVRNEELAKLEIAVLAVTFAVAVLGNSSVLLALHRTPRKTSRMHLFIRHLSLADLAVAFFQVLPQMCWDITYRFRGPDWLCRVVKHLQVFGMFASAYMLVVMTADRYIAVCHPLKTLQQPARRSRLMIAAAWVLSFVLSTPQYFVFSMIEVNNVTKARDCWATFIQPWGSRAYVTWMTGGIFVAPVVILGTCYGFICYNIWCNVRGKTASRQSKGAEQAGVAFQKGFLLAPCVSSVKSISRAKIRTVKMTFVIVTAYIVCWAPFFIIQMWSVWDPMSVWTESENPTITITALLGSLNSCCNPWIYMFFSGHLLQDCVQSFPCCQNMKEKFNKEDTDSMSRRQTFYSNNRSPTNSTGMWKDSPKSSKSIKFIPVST
OXTR potentiate: potentiates the human oxytocin receptor response | P30559 | CHO-OTR cells, Fluo-8 calcium fluorescence, potentiator mode; 0% = oxytocin EC15, 100% = EC100 | activation, % at 3 µM | actives 0.061% (n = 320,000);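 active means activation above that plate's cutoff, the mean activation of tested compounds plus 3 SD, cut at about 6.6% in these data, passing the limit was not always enough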;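 further: 100% uses oxytocin at 75 nM as the full agonist control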
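Dosing: Single dose, 3.0 µM nominal final compound concentration | Material: Human OTR in CHO cells | Technique: Kinetic Fluo-8 calcium fluorescence | Benchmarks: EC15 oxytocin alone as 0%, 75 nM oxytocin as 100% | Probe or stimulus: Oxytocin at about EC15, sub-maximal agonist stimulus | Incubation: Compound 6 min at room temperature before oxytocin, 100 s read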
OXTR agonist cf: human OXTR agonism, confirmation | shares compounds with OXTR agonist | CHO-OTR cells, Fluo-8 calcium fluorescence, agonist | activation, % at 3 µM | actives 20% (n = 390) | AID 434963;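 active means mean activation above about 20% derived from the earlier single-dose screen, limit read from the data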;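 further: peak over minimum fluorescence ratio per well during a 100 second FLIPR read; 0% = DMSO alone and 100% = oxytocin high control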
V1aR counter 3x: activates V1a receptor in oxytocin agonist counter-screen | CHO-V1R cells, Fluo-8 calcium fluorescence | shares compounds with OXTR agonist | activation, % at 3 µM | actives 10% (n = 390);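 active means mean activation over triplicate exceeds the hit threshold set in the earlier primary screen, cut at about 20% in these data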;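 further: peak over basal fluorescence ratio within a 100 second read; 0% = DMSO alone and 100% = 3 nM vasopressin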
OXTR pot confirm: human OXTR potentiation, confirmation; shares compounds with OXTR potentiate; CHO-OTR cells, Fluo-8 calcium fluorescence; scaled from low-dose to maximal oxytocin; activation, % at 3 µM; 180 tested, under 10 active; AID 434985;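 active means mean percent activation over triplicates above a cutoff set from solvent-only control plates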;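 further: compounds tested in the presence of an EC15 dose of oxytocin; 0% = EC15 oxytocin with DMSO and 100% = EC100 oxytocin with DMSO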
Starred values were filed as active, the others as inactive; · = no result given; ! = not active in a repeat.

SMILES | TRPML3 agonist | OXTR agonist | zfTRPN1 agonist | CRFBP-R2 agonist | V1R ag counter | OXTR potentiate | OXTR pot confirm | others
CCn1c(=O)c(C(=O)Nc2ncccc2C)c(O)c2ccccc21 | 3 | 32* | 14 | 10 | 20 | -6 | · | OXTR agonist cf=6;V1aR counter 3x=33*
CC(=O)Nc1ccc(N=Cc2c(O)c3ccccc3oc2=O)cc1 | · | · | · | 4 | · | · | ·
Cc1cc(C)n(C(C)Sc2ccccc2)n1 (configuration not stated) | · | 1 | · | -2 | 0 | 14* | -5
CN1CCN(C2Cc3ccccc3Sc3cc(C(F)(F)F)ccc32)CC1 (configuration not stated) | · | 24* | · | 1 | 10 | -4 | · | OXTR agonist cf=12;V1aR counter 3x=2
COc1ccc(S(=O)(=O)N2CCCN(CCC(=O)Nc3cccc(C(F)(F)F)c3)CC2)cc1 | 2 | 22* | 4 | 16 | 17 | -12 | · | OXTR agonist cf=8;V1aR counter 3x=6
Cc1cc(C)n(C(=O)C(C(=O)c2ccccc2)C(C)C)n1 (configuration not stated) | 0 | -3 | -2 | -6 | 0 | 11* | 1
CCOc1ccc(OCC)c(Nc2cc(C)nc3ncnn23)c1 | -1 | -1 | 0 | -2 | 0 | 16* | -7
C[C@H]1CN([C@@H](C)CO)C(=O)CCCn2cc(nn2)CO[C@@H]1CN(C)C(=O)Nc1ccc(N2CCCCC2)cc1 | · | · | · | -1 | · | · | ·
O=C(Oc1ccc(Br)cc1C(=S)N1CCOCC1)c1ccc([N+](=O)[O-])cc1[N+](=O)[O-] | · | -1 | · | 0 | 0 | -6 | ·
CCC(NS(=O)(=O)c1c(C)[nH]c(=O)[nH]c1=O)C12CC3CC(CC(C3)C1)C2 (configuration not stated) | 0 | -1 | 1 | 0 | 1 | -19 | ·
CC(C)(C)NC(=O)c1nn(Cc2ccccc2)c(=O)c2ccccc12 | 0 | -1 | -2 | 0 | -1 | 15* | -7
Cc1cccc(-c2nc3c(c(SCC(=O)N4CCOCC4)n2)COC(C)(C)C3)c1 | · | 0 | · | 0 | 2 | -10 | ·
CC1CCCC(NC(=O)COC(=O)c2ccccc2NC(=O)c2ccco2)C1C (configuration not stated) | 0 | 0 | -2 | 0 | -1 | 10* | -4
CC(Nc1nc(-c2cccc(Br)c2)cs1)c1nc2cc(Cl)c(N3CCCCC3)cc2n1CCOCCO (configuration not stated) | · | 1 | · | 0 | 0 | 3 | ·
O=C(COC(=O)C1CCN(S(=O)(=O)c2ccc(Cl)c(C(F)(F)F)c2)CC1)NCC1CCCO1 (configuration not stated) | · | · | · | -1 | · | · | ·
Cc1cc(=O)oc2c3c(cc(OCC(=O)NCC(=O)N[C@H](C(=O)O)C(C)C)c12)OC(C)(C)CC3 | · | 0 | · | -1 | -1 | 12* | -5
Cc1cc(C)nc(/N=C(\N)Nc2ccc(CC(=O)OC(C)C)cc2)n1 | · | 26* | · | 101* | 18 | -23 | · | OXTR agonist cf=8;V1aR counter 3x=12
Cc1oc(-c2ccc(Cl)cc2)nc1CS(=O)CC(=O)NCc1ccco1 (configuration not stated) | · | -1 | · | -1 | 1 | 7.9* | -8
Cc1c(C(=O)Nc2ccc(F)cc2)sc2ncn(CC(=O)N3CCCCC3)c(=O)c12 | · | 4 | · | 1 | 5 | -10 | ·
Cc1onc(-c2ccccc2)c1C(=O)NCc1ccco1 | 0 | 0 | 0 | 1 | 1 | -7 | ·
CC1=C(C(=O)OC(C)C)C(c2cccs2)NC(=O)N1 (configuration not stated) | 1 | 1 | 0 | -2 | 0 | 9.9* | -5
Cc1cc(C)n(-c2cc(C(C)(C)C)nc3c(-c4ccc(Cl)cc4)cnn23)n1 | 0 | 0 | 1 | 0 | 4 | 13* | 7.8*
CCN(CC(=O)NCc1cccs1)C(=O)/C=C/c1cc(OC)c(OC)c(OC)c1 | · | · | · | 1 | · | · | ·
CC(C)CNC(=O)CC(=O)N/N=C/c1ccc(F)cc1 | 1 | 2 | 0 | -2 | 0 | 12* | -3
CCCCCCn1c(=O)n2n(c1=O)[C@@H]1CN(S(=O)(=O)c3ccc(C)cc3)C[C@]1(O)[C@@H](OC(=O)NCC1CCCCC1)C2 | · | · | · | 2 | · | · | ·
SMILES | TRPML3 agonist | OXTR agonist | zfTRPN1 agonist | CRFBP-R2 agonist | V1R ag counter | OXTR potentiate | OXTR pot confirm | others
CCOCCCNC(=O)c1cc(Cl)c(NC(=O)C2=C(C)OCCS2)cc1OC | · | -2 | · | -4 | 0 | -4 | ·
O=S(=O)(c1ccc(S(=O)(=O)N2CCOCC2)cc1)N1CCCC1 | -1 | 2 | 0 | -1 | 2 | 12* | -4
Cc1ccc(O)c(C(=O)c2cc(C#N)c(=O)n(C(C)c3ccccc3)c2)c1 (configuration not stated) | -2 | -2 | -3 | -1 | -2 | -13 | ·
CCOC(=O)C1=C(CNCCOc2ccc(OC)cc2)NC(=O)NC1c1ccc2c(c1)OCO2 (configuration not stated) | -1 | -1 | -2 | -1 | -1 | 10* | -10
C#CCOCCOCCOCCNc1nc(N2CCN(C(=O)CCCCCCCCCCNC(=O)[C@H](CCCCN)n3cc(C)nn3)CC2)nc(N2CCN(C(=O)CCCCCCCCCCNC(=O)[C@H](CCCCN)n3cc(CCCC(=O)O)nn3)CC2)n1 | · | 2 | · | 2 | 6 | -8 | ·
N#Cc1cc2nc(O)c(O)nc2cc1[N+](=O)[O-] | · | 0 | · | 2 | -1 | -7 | ·
CC(=O)Nc1ccc(S(=O)(=O)N(C)CC(=O)N/N=C/c2cccs2)cc1 | · | 0 | · | 0 | 0 | -8 | ·
Brc1ccc2[nH]c3c(N4CCc5ccccc5C4)ncnc3c2c1 | 2 | 24* | 4 | 1 | 10 | -21 | · | OXTR agonist cf=7;V1aR counter 3x=8
CNC(=O)c1c(NC(=O)c2cc(-c3cc(C)c(C)cc3O)n[nH]2)sc2c1CCCC2 | 0 | 1 | 2 | 0 | 0 | 6.6* | -10
CC1CCCCC1NC(=O)CCS(=O)(=O)c1cc2c(cc1Cl)NC(=O)CO2 (configuration not stated) | · | 0 | · | -1 | 0 | 25* | -3
COC(=O)CN(c1nc(C)cc(OC)n1)S(=O)(=O)c1ccccc1 | 0 | · | 0 | -2 | · | · | ·
CCOC(=O)c1ccc(Cl)c(NC(=O)c2ccc(-c3ccccc3)cc2)c1 | 0 | 0 | 2 | -1 | 1 | -5 | ·
Cc1c(C(=O)NCc2ccccn2)oc2c(Cl)cccc12 | · | 1 | · | 0 | 9 | 13* | 2
O=C(COC(=O)/C=C/c1cccc(C(F)(F)F)c1)NC1CCS(=O)(=O)C1 (configuration not stated) | · | 3 | · | -1 | 3 | 4 | ·
COc1ccc(C(=O)NC(=S)NNC(=O)c2ccncc2)cc1Br | · | 3 | · | 4 | 4 | 1 | ·
COc1cc(OC)c2c(-c3ccccc3)cc(=O)oc2c1C(CCN1CCCC(C)C1)c1ccc(N(C)C)cc1 (configuration not stated) | · | 4 | · | 4 | 1 | 0 | ·
O=C(Nc1nc(-c2ccc(S(=O)(=O)N3CCOCC3)cc2)cs1)c1ccccc1 | 1 | 10 | 7 | 0 | 5 | -16 | ·
